{"source": "ChEMBL document CHEMBL1154185", "about": "(J Med Chem, 2009)", "key": {"A549 [1]": {"system": "A549", "assay": "Inhibition of cell migration of proapoptotic stimuli-resistant human A549 cells at 5 uM by quantitative video microscopy", "type": "functional, cell-based", "method_in_brief": "(§1)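 Quantitative videomicroscopy of cells untreated or given 0.5 or 5 μM. Migration scored as MRDO, the greatest linear distance each single cell travels from its origin, over 12 or 24 h of observation. Means ± SEMs.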"}, "B16-F10 [2]": {"system": "B16-F10", "assay": "Growth inhibition of proapoptotic stimuli-sensitive mouse B16F10 cells after 72 hrs by MTT assay", "type": "functional, cell-based", "conditions": "Mus musculus, B16-F10, 72 h", "method_in_brief": "(§2)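 MTT assay. Cells were plated at 10,000–40,000 cells/mL and left 24 h to attach, then exposed to compound for 72 h (untreated controls). Formazan was read at 570 nm (reference 630 nm). Tested up to 10 μM (first panel) or up to 100 μM (second panel). Sextuplicate. U373 grown in MEM + 5% FBS; Hs683, SK-MEL-28 and B16F10 in RPMI + 10% FBS.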"}, "[3]": {"assay": "Growth inhibition of human WI38 cells after 72 hrs by MTT assay", "type": "cell-based", "conditions": "WI-38, 72 h", "method_in_brief": "(§3)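 Cells plated 24 h in 96-well plates (10,000-40,000 cells/mL by cell type) in MEM (5% or 10% heat-inactivated FBS; with 100 μM non-essential amino acids for WI-38 and NHDF) or RPMI 10% FBS (A549), then exposed 72 h to compound up to 100 μM; MTT reduction read at 570 nm (reference 630 nm); sextuplicate.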"}, "SK-MEL-28": {"system": "SK-MEL-28", "assay": "Growth inhibition of proapoptotic stimuli-resistant human SK-MEL-28 cells after 72 hrs by MTT assay", "type": "functional, cell-based", "conditions": "Homo sapiens, SK-MEL-28, 72 h", "method_in_brief": "as §2"}, "[4]": {"assay": "Reduction in mitosis occurrence in proapoptotic stimuli-resistant human U373 cells at 5 uM after 72 hrs by quantitative video microscopy", "type": "functional, U-373MG ATCC", "set-up": "scale not given: the % may be the effect or the level left", "method_in_brief": "(§4)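 Cells treated 72 h with 5 μM compound and filmed by computer-assisted phase-contrast videomicroscopy; mitoses counted within a 2 mm² frame over the 72 h observation period, compared with untreated control.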"}, "U-373MG ATCC [5]": {"system": "U-373MG ATCC", "assay": "Increase in actin cytoskeleton rigidity in proapoptotic stimuli-resistant human U373 cells at 5 uM after 6 hrs by fluorescence microscopy"}, "U-373MG ATCC [6]": {"system": "U-373MG ATCC", "assay": "Inhibition of cytokinesis in proapoptotic stimuli-resistant human U373 cells at 5 uM after 72 hrs by quantitative video microscopy", "type": "functional, cell-based", "method_in_brief": "(§5)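 Quantitative videomicroscopy with 5 μM for 72 h. Mitoses counted within a 2 mm² frame over the 72 h observation. Single cells in treated colonies were tracked at high magnification to follow mitosis and cytokinesis over time.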"}, "U-373MG ATCC [7]": {"system": "U-373MG ATCC", "assay": "Cytostatic activity against proapoptotic stimuli-resistant human U373 cells at 5 uM after 72 hrs by quantitative video microscopy", "type": "functional, cell-based", "method_in_brief": "(§6)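 Phase-contrast time-lapse videomicroscopy with 5 μM for 72 h vs untreated control. Growth level = cell count in last frame / first frame (0 h). Global growth ratio compares treated with control growth level. Counts done in triplicate with an interactive tool. Morphology followed over the same period.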"}, "A549 [8]": {"system": "A549", "assay": "Reduction of colony formation in undifferentiated proapoptotic stimuli-resistant human A549 cells at 5 uM under anchorage-independent culture conditions by quantitative video microscopy", "type": "functional, cell-based", "method_in_brief": "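Soft-agar (anchorage-independent) culture of A549 cells, without or with 5 μM, for 38 days after plating. Colonies counted in three 0.4 mm² areas per condition, experiment in hexaplicate. Means ± SEMs.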"}, "[9]": {"assay": "Toxicity in iv dosed mouse administered once daily for 5 consecutive days measured after 28 days", "type": "organism-based", "conditions": "in vivo", "method_in_brief": "(§7)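 Healthy mice given compound i.v. (tail vein) in 50 μL saline once daily for 5 consecutive days (Monday-Friday) at 5, 10, 20, 40 or 80 mg/kg; 3 mice per group; body weight and survival followed over 28 days; MTD defined as dose just below lowest dose killing at least one mouse; means ± SEM.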"}, "B16-F10 [10]": {"system": "B16-F10", "assay": "Antitumor activity against mouse B16F10 cells implanted in B6D2F1 mouse assessed as increase in mouse survival at 40 mg/kg, iv administered thrice weekly for 3 consecutive weeks starting from 5th day post tumor grafting", "type": "functional, organism-based", "set-up": "dose 40 mg/kg", "method_in_brief": "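Female B6D2F1 mice (17-19 g) received stereotactic brain implants of B16F10 melanoma cells, all on the same day. Treatment started on day 5 post-graft: 40 mg/kg i.v. (tail vein) in 50 μL, Mon/Wed/Fri for 3 consecutive weeks. Controls received 50 μL saline i.v.; the reference arm got cisplatin 5 mg/kg i.p. on the same schedule. 11 mice per group; survival analysed.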"}, "[11]": {"assay": "Growth inhibition of human WS1 cells after 72 hrs by MTT assay", "type": "cell-based", "conditions": "WS1, 72 h", "method_in_brief": "as §3"}, "Mus musculus": {"system": "Mus musculus", "assay": "Toxicity in iv dosed mouse assessed as reduction of body weight at 5 to 80 mg/kg, iv administered once daily for 5 consecutive days measured after 28 days", "type": "organism-based", "set-up": "dose 5-80 mg/kg, route intravenous", "conditions": "in vivo, 672 h", "method_in_brief": "as §7"}, "B16-F10 [12]": {"system": "B16-F10", "assay": "Antitumor activity against mouse B16F10 cells implanted in iv dosed B6D2F1 mouse assessed as active dose increasing mouse survival administered thrice weekly for 3 consecutive weeks starting from 5th day post tumor grafting", "type": "functional"}, "[13]": {"assay": "Growth inhibition of proapoptotic stimuli-resistant human OE21 cells after 72 hrs by MTT assay", "type": "functional, cell-based", "conditions": "Homo sapiens, OE21, 72 h"}, "U-373MG ATCC [14]": {"system": "U-373MG ATCC", "assay": "Induction of non-apoptotic cell death in human U373 cells at 50 uM after 72 hrs by annexin-V/propidium iodide staining based flow cytometry", "type": "functional", "method_in_brief": "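Flow cytometry with annexin-V/propidium iodide double staining after 72 h. U373 given 0, 5 or 50 μM; MCF-7 treated 72 h with a 1 μM pro-apoptotic positive control. Early apoptosis = AV+/PI−, late = AV+/PI+, non-apoptotic death = AV−/PI+. Means ± SEMs.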"}, "U-373MG ATCC [15]": {"system": "U-373MG ATCC", "assay": "Increase in polymerized actin levels in proapoptotic stimuli-resistant human U373 cells at 5 uM after 6 hrs by fluorescence microscopy", "type": "functional, cell-based", "method_in_brief": "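U373 cells, untreated or exposed to 5 μM for 6 h, stained and imaged by computer-assisted fluorescence microscopy. Fibrillar (polymerized) actin labelled with Alexa Fluor488-phallacidin (green); globular actin with Alexa Fluor594-DNase I (red).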"}, "A549 [16]": {"system": "A549", "assay": "Inhibition of cytokinesis in proapoptotic stimuli-resistant human A549 cells at 5 uM after 72 hrs by quantitative video microscopy", "type": "functional, cell-based", "method_in_brief": "as §5"}, "NHDF": {"system": "NHDF", "assay": "Growth inhibition of human NHDF after 72 hrs by MTT assay", "type": "cell-based", "method_in_brief": "as §3"}, "A549 [17]": {"system": "A549", "assay": "Growth inhibition of proapoptotic stimuli-resistant human A549 cells after 72 hrs by MTT assay", "type": "functional, cell-based", "conditions": "Homo sapiens, A549, 72 h", "method_in_brief": "as §3"}, "A549 [18]": {"system": "A549", "assay": "Reduction in mitosis occurrence in proapoptotic stimuli-resistant human A549 cells at 5 uM after 72 hrs by quantitative video microscopy", "type": "functional", "set-up": "scale not given: the % may be the effect or the level left", "method_in_brief": "as §4"}, "U-373MG ATCC [19]": {"system": "U-373MG ATCC", "assay": "Reduction of colony formation in undifferentiated proapoptotic stimuli-resistant human U373 cells at 5 uM under anchorage-independent culture conditions by quantitative video microscopy", "type": "functional, cell-based"}, "A549 [20]": {"system": "A549", "assay": "Reduction of colony formation in undifferentiated proapoptotic stimuli-resistant human A549 cells at 5 uM under anchorage-independent culture conditions by quantitative video microscopy"}, "A549 [21]": {"system": "A549", "assay": "Increase in polymerized actin levels in proapoptotic stimuli-resistant human A549 cells at 5 uM after 6 hrs by fluorescence microscopy", "type": "functional, cell-based"}, "U-373MG ATCC [22]": {"system": "U-373MG ATCC", "assay": "Reduction of colony formation in undifferentiated proapoptotic stimuli-resistant human U373 cells at 0.5 uM under anchorage-independent culture conditions by quantitative video microscopy", "type": "functional, cell-based"}, "A549 [23]": {"system": "A549", "assay": "Cytotoxic activity against proapoptotic stimuli-resistant human A549 cells assessed as induction of cell death at 5 uM after 72 hrs by quantitative video microscopy", "type": "functional, cell-based", "method_in_brief": "as §6"}, "[24]": {"assay": "Growth inhibition of proapoptotic stimuli-resistant human U373 cells after 72 hrs by MTT assay", "type": "functional, cell-based, U-373MG ATCC", "conditions": "Homo sapiens, U373 MG, 72 h", "method_in_brief": "as §2"}, "[25]": {"assay": "Growth inhibition of proapoptotic stimuli-sensitive human Hs683 cells after 72 hrs by MTT assay", "type": "functional, cell-based, Hs 683", "conditions": "Homo sapiens, Hs 683, 72 h", "method_in_brief": "as §2"}, "A549 [26]": {"system": "A549", "assay": "Cytostatic activity against proapoptotic stimuli-resistant human A549 cells at 5 uM after 72 hrs by quantitative video microscopy", "type": "functional, cell-based", "method_in_brief": "as §6"}, "U-373MG ATCC [27]": {"system": "U-373MG ATCC", "assay": "Inhibition of cell migration of proapoptotic stimuli-resistant human U373 cells at 5 uM by quantitative video microscopy", "type": "functional, cell-based", "method_in_brief": "as §1"}, "U-373MG ATCC [28]": {"system": "U-373MG ATCC", "assay": "Cytotoxic activity against proapoptotic stimuli-resistant human U373 cells assessed as induction of cell death at 5 uM after 72 hrs by quantitative video microscopy", "type": "functional, cell-based", "method_in_brief": "as §6"}}, "note": "Calls of active or inactive are those of the source.", "data": [{"smiles": "O[C@H]1[C@H]2c3cc4c(cc3CN3CCC(=C[C@@H]1O)[C@H]23)OCO4", "note": "[LYCORINE]", "values": [{"measurement": "Activity", "setting": "A549 [1]", "result": "Active"}, {"measurement": "IC50", "setting": "B16-F10 [2]", "result": 6.3, "unit": "µM"}, {"measurement": "IC50", "setting": "[3]", "result": "> 100", "unit": "µM"}, {"measurement": "IC50", "setting": "SK-MEL-28", "result": 8.5, "unit": "µM"}, {"measurement": "Activity", "setting": "[4]", "result": ">=90%"}, {"measurement": "Activity", "setting": "U-373MG ATCC [5]", "result": "Active"}, {"measurement": "Activity", "setting": "U-373MG ATCC [6]", "result": "Active"}, {"measurement": "Activity", "setting": "U-373MG ATCC [7]", "result": "Active"}, {"measurement": "Activity", "setting": "A549 [8]", "result": "Active"}, {"measurement": "MTD at 672 h", "setting": "[9]", "result": "> 80", "unit": "mg/kg"}, {"measurement": "Activity", "setting": "B16-F10 [10]", "result": "Active"}, {"measurement": "IC50", "setting": "[11]", "result": "> 100", "unit": "µM"}, {"measurement": "Activity", "setting": "Mus musculus", "result": "Non-toxic"}, {"measurement": "Dose", "setting": "B16-F10 [12]", "result": 40, "unit": "mg/kg"}, {"measurement": "IC50", "setting": "[13]", "result": 5.1, "unit": "µM"}, {"measurement": "Activity", "setting": "U-373MG ATCC [14]", "result": "Active"}, {"measurement": "Activity", "setting": "U-373MG ATCC [15]", "result": "Active"}, {"measurement": "Activity", "setting": "A549 [16]", "result": "Active"}, {"measurement": "IC50", "setting": "NHDF", "result": "> 100", "unit": "µM"}, {"measurement": "IC50", "setting": "A549 [17]", "result": 4.3, "unit": "µM"}, {"measurement": "Activity", "setting": "A549 [18]", "result": ">=90%"}, {"measurement": "Activity", "setting": "U-373MG ATCC [19]", "result": "Active"}, {"measurement": "Activity", "setting": "A549 [20]", "result": "Active"}, {"measurement": "Activity", "setting": "A549 [21]", "result": "Active"}, {"measurement": "Activity", "setting": "U-373MG ATCC [22]", "result": "Active"}, {"measurement": "Activity", "setting": "A549 [23]", "result": "inactive"}, {"measurement": "IC50", "setting": "[24]", "result": 7.6, "unit": "µM"}, {"measurement": "IC50", "setting": "[25]", "result": 6.7, "unit": "µM"}, {"measurement": "Activity", "setting": "A549 [26]", "result": "Active"}, {"measurement": "Activity", "setting": "U-373MG ATCC [27]", "result": "Active"}, {"measurement": "Activity", "setting": "U-373MG ATCC [28]", "result": "inactive"}]}]}
